Assay results: ChEMBL document CHEMBL4689842, “EUbOPEN Chemogenomics Library wave 1” (2021)

Test system: U2OS
Experiment: Multiplex assay against U2OS
Format: toxicity, cell-based
Details: human
Summary of the method: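 Four dyes were applied at seeding to live cells: Hoechst33342, BioTracker Green Microtubule Cytoskeleton Dye, MitoTracker Red and Annexin V Alexa Fluor 680. Imaging after compound addition used a CQ1 microscope at 37°C and 5% CO2. CellPathfinder machine-learning gating then sorted cells into Hoechst high-intensity objects or normal cells, normal cells into healthy, pyknosed or fragmented nuclei, and pyknosed cells into mitotic or apoptotic, with tubulin, mitochondrial-mass and membrane-permeability phenotypes given as per cents of healthy-nucleus cells.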

[1] = 12 h, 1 µM, compound concentration 1 uM, replicate 1
[2] = 12 h, 1 µM, compound concentration 1 uM, replicate 2
[3] = 12 h, 10 µM, compound concentration 10 uM, replicate 1
[4] = 12 h, 10 µM, compound concentration 10 uM, replicate 2
[5] = 24 h, 1 µM, compound concentration 1 uM, replicate 1
[6] = 24 h, 1 µM, compound concentration 1 uM, replicate 2
[7] = 24 h, 10 µM, compound concentration 10 uM, replicate 1
[8] = 24 h, 10 µM, compound concentration 10 uM, replicate 2
[9] = 48 h, 1 µM, compound concentration 1 uM, replicate 1
[10] = 48 h, 1 µM, compound concentration 1 uM, replicate 2
[11] = 48 h, 10 µM, compound concentration 10 uM, replicate 1
[12] = 48 h, 10 µM, compound concentration 10 uM, replicate 2

## CNc1nc(NCc2ccc(NS(C)(=O)=O)cc2Cl)cc(-c2ccccn2)n1
[1]
  Population Apoptotic (%): 35%
  Population Fragmented Nuclei (%): 12%
  Population Healthy Nuclei (%): 70%
  Population Hoechst High Intensity Objects (%): 10%
  Population Membrane Permeable-Phenotype (%): 7%
  Population Mitochondria Different-Phenotype (%): 12%
  Population Mitotic Cells (%): 64%
  Population Normal (%): 89%
  Population Pyknosed Nuclei (%): 17%
  Population Tubulin-Different-Phenotype (%): 19%
  Total Cell Count: 121
[2]
  Population Apoptotic (%): 33%
  Population Fragmented Nuclei (%): 11%
  Population Healthy Nuclei (%): 82%
  Population Hoechst High Intensity Objects (%): 8%
  Population Membrane Permeable-Phenotype (%): 0%
  Population Mitochondria Different-Phenotype (%): 9%
  Population Mitotic Cells (%): 66%
  Population Normal (%): 91%
  Population Pyknosed Nuclei (%): 5%
  Population Tubulin-Different-Phenotype (%): 11%
  Total Cell Count: 61
[3]
  Population Apoptotic (%): 61%
  Population Fragmented Nuclei (%): 13%
  Population Healthy Nuclei (%): 75%
  Population Hoechst High Intensity Objects (%): 10%
  Population Membrane Permeable-Phenotype (%): 5%
  Population Mitochondria Different-Phenotype (%): 29%
  Population Mitotic Cells (%): 38%
  Population Normal (%): 89%
  Population Tubulin-Different-Phenotype (%): 37%
  Total Cell Count: 91
[4]
  Population Apoptotic (%): 57%
  Population Fragmented Nuclei (%): 6%
  Population Healthy Nuclei (%): 81%
  Population Hoechst High Intensity Objects (%): 9%
  Population Membrane Permeable-Phenotype (%): 12%
  Population Mitochondria Different-Phenotype (%): 32%
  Population Mitotic Cells (%): 42%
  Population Normal (%): 90%
  Population Pyknosed Nuclei (%): 11%
  Population Tubulin-Different-Phenotype (%): 30%
  Total Cell Count: 56
[5]
  Population Apoptotic (%): 50%
  Population Fragmented Nuclei (%): 9%
  Population Healthy Nuclei (%): 78%
  Population Hoechst High Intensity Objects (%): 8%
  Population Membrane Permeable-Phenotype (%): 3%
  Population Mitochondria Different-Phenotype (%): 17%
  Population Mitotic Cells (%): 50%
  Population Normal (%): 91%
  Population Pyknosed Nuclei (%): 11%
  Population Tubulin-Different-Phenotype (%): 19%
  Total Cell Count: 125
[6]
  Population Apoptotic (%): 25%
  Population Fragmented Nuclei (%): 8%
  Population Healthy Nuclei (%): 85%
  Population Hoechst High Intensity Objects (%): 1%
  Population Membrane Permeable-Phenotype (%): 0%
  Population Mitochondria Different-Phenotype (%): 11%
  Population Mitotic Cells (%): 75%
  Population Normal (%): 98%
  Population Pyknosed Nuclei (%): 5%
  Population Tubulin-Different-Phenotype (%): 11%
  Total Cell Count: 67
[7]
  Population Apoptotic (%): 52%
  Population Fragmented Nuclei (%): 18%
  Population Healthy Nuclei (%): 67%
  Population Hoechst High Intensity Objects (%): 8%
  Population Membrane Permeable-Phenotype (%): 6%
  Population Mitochondria Different-Phenotype (%): 23%
  Population Mitotic Cells (%): 47%
  Population Normal (%): 91%
  Population Pyknosed Nuclei (%): 14%
  Population Tubulin-Different-Phenotype (%): 29%
  Total Cell Count: 113
[8]
  Population Apoptotic (%): 50%
  Population Fragmented Nuclei (%): 20%
  Population Healthy Nuclei (%): 66%
  Population Hoechst High Intensity Objects (%): 10%
  Population Membrane Permeable-Phenotype (%): 4%
  Population Mitochondria Different-Phenotype (%): 26%
  Population Mitotic Cells (%): 50%
  Population Normal (%): 89%
  Population Pyknosed Nuclei (%): 12%
  Population Tubulin-Different-Phenotype (%): 17%
  Total Cell Count: 71
[9]
  Population Apoptotic (%): 41%
  Population Fragmented Nuclei (%): 12%
  Population Healthy Nuclei (%): 76%
  Population Hoechst High Intensity Objects (%): 7%
  Population Membrane Permeable-Phenotype (%): 0%
  Population Mitochondria Different-Phenotype (%): 21%
  Population Mitotic Cells (%): 58%
  Population Normal (%): 92%
  Population Pyknosed Nuclei (%): 11%
  Population Tubulin-Different-Phenotype (%): 21%
  Total Cell Count: 114
[10]
  Population Apoptotic (%): 0%
  Population Fragmented Nuclei (%): 6%
  Population Healthy Nuclei (%): 90%
  Population Hoechst High Intensity Objects (%): 3%
  Population Membrane Permeable-Phenotype (%): 2%
  Population Mitochondria Different-Phenotype (%): 19%
  Population Mitotic Cells (%): 100%
  Population Normal (%): 96%
  Population Pyknosed Nuclei (%): 3%
  Population Tubulin-Different-Phenotype (%): 15%
  Total Cell Count: 71
[11]
  Population Apoptotic (%): 64%
  Population Healthy Nuclei (%): 53%
  Population Hoechst High Intensity Objects (%): 8%
  Population Membrane Permeable-Phenotype (%): 7%
  Population Mitochondria Different-Phenotype (%): 28%
  Population Mitotic Cells (%): 35%
  Population Normal (%): 91%
  Population Pyknosed Nuclei (%): 25%
  Population Tubulin-Different-Phenotype (%): 10%
  Total Cell Count: 165
[12]
  Population Apoptotic (%): 44%
  Population Fragmented Nuclei (%): 21%
  Population Healthy Nuclei (%): 51%
  Population Hoechst High Intensity Objects (%): 13%
  Population Membrane Permeable-Phenotype (%): 20%
  Population Mitochondria Different-Phenotype (%): 41%
  Population Mitotic Cells (%): 55%
  Population Normal (%): 86%
  Population Pyknosed Nuclei (%): 27%
  Population Tubulin-Different-Phenotype (%): 23%
  Total Cell Count: 124
